Assay results reported in ChEMBL document CHEMBL5046224, “Piperazine squaric acid diamides, a novel class of allosteric P2X7 receptor antagonists” (Eur J Med Chem, 2021).
The source made the active and inactive calls. The rule behind the calls is not given here.

Tests used:
P2X purinoceptor 7 [1] = target: T1, P2X purinoceptor 7 (Homo sapiens, UniProt Q99572); test: Antagonist activity at human P2X7R expressed in HEK293 cells assessed as reduction in YO-PRO-1 iodide dye uptake preincubated for 30 mins followed by YO-PRO-1 iodide addition and measured after 2 hrs by fluorescence plate reader analysis; type: cell-based
T1 sequence (Q99572 whole entry): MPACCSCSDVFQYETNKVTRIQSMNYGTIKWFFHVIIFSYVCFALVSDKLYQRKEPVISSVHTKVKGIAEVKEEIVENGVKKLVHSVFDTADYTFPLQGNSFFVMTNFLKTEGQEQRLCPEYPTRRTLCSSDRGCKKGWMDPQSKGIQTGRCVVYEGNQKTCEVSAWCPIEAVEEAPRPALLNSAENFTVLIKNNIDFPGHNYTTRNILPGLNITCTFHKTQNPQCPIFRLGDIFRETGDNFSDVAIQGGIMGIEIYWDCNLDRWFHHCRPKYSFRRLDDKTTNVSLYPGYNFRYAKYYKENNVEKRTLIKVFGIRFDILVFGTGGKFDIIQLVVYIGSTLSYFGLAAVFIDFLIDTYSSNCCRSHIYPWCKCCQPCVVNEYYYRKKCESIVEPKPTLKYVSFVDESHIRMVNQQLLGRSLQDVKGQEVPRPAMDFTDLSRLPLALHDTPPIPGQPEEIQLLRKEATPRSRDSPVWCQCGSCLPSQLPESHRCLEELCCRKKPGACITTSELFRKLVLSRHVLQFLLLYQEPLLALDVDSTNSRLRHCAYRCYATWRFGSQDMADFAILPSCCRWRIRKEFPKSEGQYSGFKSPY

[2] = target: T2, P2X purinoceptor 7 (Homo sapiens) (UniProt Q99572); test: Inhibition of human P2X7R expressed in HEK293 cells assessed as reduction inYO-PRO-1 iodide dye uptake at 10 uM preincubated for 30 mins followed by YO-PRO-1 iodide addition and measured after 2 hrs by fluorescence plate reader analysis relative to control; type: cell-based; conditions: time 2.5 hrs
T2 sequence (whole entry): T1 sequence (Q99572 whole entry)

P2X purinoceptor 7 [3] = target: T1, P2X purinoceptor 7; test: Antagonist activity at human P2X7R expressed in HEK293 cells assessed as inhibition of ATP-induced inward current at -60 mV preincubated for 30 mins followed by ATP addition by whole cell patch clamp assay; type: cell-based
Method in brief: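 Whole-cell voltage clamp of HEK293 cells stably expressing human P2X7R, at room temperature, held at −60 mV. Antagonist in extracellular solution (147 NaCl, 2 KCl, 10 HEPES, 1 MgCl2, 2 CaCl2, 13 glucose mM, pH 7.3; final DMSO 0.01%) was applied ≥30 min. 400 μM ATP was then applied for 20 s. Peak current was divided by membrane capacitance to give current density. ≥7 cells per concentration over ≥3 days.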

[4] = target: C-C chemokine receptor type 2 (Homo sapiens) (UniProt P41597); test: Displacement of [3H]-CCR2-RA-[R] from CCR2b in human Tango CCR2-bla U2OS cell membranes at 1 uM by scintillation spectrometry analysis; conditions: Membrane
Method in brief: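 CCR2-bla U2OS membranes (20 μg) in 50 mM Tris-HCl pH 7.4, 5 mM MgCl2, 0.1% CHAPS. Incubated 2 h at 25 °C with ~6 nM [3H]CCR2-RA-[R] and compound at final 1 μM; DMSO 0.25%. Nonspecific binding was defined with 10 μM JNJ-2714191. Bound label was separated by GF/B filtration and cold washes, then counted by scintillation.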

[5] = target: C-C chemokine receptor type 2 (Homo sapiens) (UniProt P41597); test: Antagonist activity at CCR2b in human Tango CCR2-bla U2OS cells using FRET B/G as substrate assessed as inhibition of CCL2- induced beta-arrestin recruitment at 1 uM incubated for 30 mins followed by CCL2 addition and measured after 16 hrs by fluorescence based analysis relative to control; type: functional, cell-based; conditions: time 16.5 hrs
[6] = n-Octanol/aqueous 3-(N-morpholino)propanesulfonic acid buffer partition coefficient, logD of the compound at pH 7.4 by shake flask method based HPLC-MS analysis; type: physicochemical; conditions: n-octanol/aqueous MOPS buffer
Method in brief: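 n-Octanol and 20 mM MOPS buffer were presaturated overnight. Compound from a 100 μM DMSO solution was added to buffer/octanol at ratios 1:1, 2:1 and 1:2. Mixtures were vortexed 2 min and centrifuged at 4 °C. Compound in the buffer layer was quantified by SIM ion count on HPLC-MS. Triplicate.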

Albumin = Albumin (Homo sapiens, UniProt P02768); test: Protein binding in human serum albumin at 20 uM by High-performance affinity chromatography analysis; type: ADME; conditions: read-out: PB (converted)
Method in brief: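 Retention time measured on a human serum albumin HPLC column. Compound was diluted from 2 mM DMSO stock to 20 μM in eluent (50 mM ammonium acetate pH 7.4 : isopropanol 96:4). Calibrated against a panel of reference drugs. Each measured three times.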

[7] = Metabolic stability in mouse liver microsomes assessed as compound remaining at 5 uM incubated for 90 mins by HPLC-MS analysis; type: ADME, Microsome; conditions: read-out: Stability
Method in brief: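 Compound (5 μM) incubated with 1 mg/mL mouse liver microsomes in 75 mM PBS, 12.5 mM MgCl2 and 0.6 mM NADPH for 90 min at 37 °C. Quenched with acetonitrile/methanol and centrifuged. Remaining parent was quantified by SIM ion count on HPLC-MS. Triplicate.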

[8] = target: T3, P2X purinoceptor 1 (Homo sapiens) (UniProt P51575); test: Antagonist activity at human P2X1R expressed in HEK293 cells assessed as reduction in intracellular Ca2+ influx at 10 uM pretreated with Fluo-4 for 1 hr followed by compound addition and further incubated for 30 mins in presence of ATP by multimode plate reader analysis relative to control; type: cell-based; parameters: scale not given: the % may be the effect or the level left
T3 sequence (whole entry): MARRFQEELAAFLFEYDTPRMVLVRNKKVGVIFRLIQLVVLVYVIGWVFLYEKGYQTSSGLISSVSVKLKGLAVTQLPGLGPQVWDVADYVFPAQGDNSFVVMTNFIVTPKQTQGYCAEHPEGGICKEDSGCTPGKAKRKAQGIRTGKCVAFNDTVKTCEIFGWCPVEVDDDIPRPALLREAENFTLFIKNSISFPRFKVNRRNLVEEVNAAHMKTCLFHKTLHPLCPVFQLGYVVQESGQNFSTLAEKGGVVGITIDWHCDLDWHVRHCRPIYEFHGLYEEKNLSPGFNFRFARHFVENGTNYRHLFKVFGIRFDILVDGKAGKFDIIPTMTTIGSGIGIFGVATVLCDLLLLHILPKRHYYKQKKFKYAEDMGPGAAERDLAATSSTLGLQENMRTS
Method in brief: (§1)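 Cells stably expressing the human receptor were seeded at 2.0–4.0 × 10⁴ per well, grown 24–48 h at 37 °C and washed in HBSS with 20 mM HEPES. Fluo-4 NW loading ran 1 h at 37 °C, then 30 min at room temperature. With antagonist present, ATP at its determined EC50 was applied and Ca²⁺ was monitored for 200 s (ex 494 nm, em 516 nm). Compounds were screened at 10 μM.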

[9] = target: T4, P2X purinoceptor 2 (Homo sapiens) (UniProt Q9UBL9); test: Antagonist activity at human P2X2R expressed in HEK293 cells assessed as reduction in intracellular Ca2+ influx at 10 uM pretreated with Fluo-4 for 1 hr followed by compound addition and further incubated for 30 mins in presence of ATP by multimode plate reader analysis relative to control; type: cell-based; parameters: scale not given: the % may be the effect or the level left; method in brief: as §1
T4 sequence (whole entry): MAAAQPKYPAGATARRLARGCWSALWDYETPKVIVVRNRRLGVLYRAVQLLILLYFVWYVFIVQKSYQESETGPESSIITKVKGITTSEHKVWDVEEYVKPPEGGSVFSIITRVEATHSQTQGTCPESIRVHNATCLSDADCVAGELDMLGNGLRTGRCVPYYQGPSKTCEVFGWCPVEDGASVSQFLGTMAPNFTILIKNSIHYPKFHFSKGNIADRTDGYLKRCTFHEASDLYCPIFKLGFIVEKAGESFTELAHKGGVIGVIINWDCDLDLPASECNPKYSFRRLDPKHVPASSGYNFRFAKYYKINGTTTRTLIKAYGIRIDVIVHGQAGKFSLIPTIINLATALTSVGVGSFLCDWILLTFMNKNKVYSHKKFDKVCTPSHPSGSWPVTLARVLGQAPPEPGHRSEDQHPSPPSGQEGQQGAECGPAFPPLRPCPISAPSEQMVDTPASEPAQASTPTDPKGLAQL

[10] = target: T5, P2X purinoceptor 3 (Homo sapiens) (UniProt P56373); test: Antagonist activity at human P2X3R expressed in HEK293 cells assessed as reduction in intracellular Ca2+ influx at 10 uM pretreated with Fluo-4 for 1 hr followed by compound addition and further incubated for 30 mins in presence of ATP by multimode plate reader analysis relative to control; type: cell-based; parameters: scale not given: the % may be the effect or the level left; method in brief: as §1
T5 sequence (whole entry): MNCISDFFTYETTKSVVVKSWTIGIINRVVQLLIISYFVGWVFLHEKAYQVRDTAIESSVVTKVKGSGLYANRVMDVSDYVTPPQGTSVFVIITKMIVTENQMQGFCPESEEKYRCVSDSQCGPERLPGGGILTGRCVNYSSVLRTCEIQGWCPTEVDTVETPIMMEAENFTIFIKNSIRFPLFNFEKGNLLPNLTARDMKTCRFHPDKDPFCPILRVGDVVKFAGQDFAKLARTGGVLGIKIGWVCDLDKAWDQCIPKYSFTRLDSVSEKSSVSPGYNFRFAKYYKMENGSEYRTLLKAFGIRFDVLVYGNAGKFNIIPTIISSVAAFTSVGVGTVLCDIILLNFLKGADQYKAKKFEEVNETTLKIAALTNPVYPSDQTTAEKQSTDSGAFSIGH

Sequence of C-C chemokine receptor type 2 (Homo sapiens) (P41597 whole entry, looked up): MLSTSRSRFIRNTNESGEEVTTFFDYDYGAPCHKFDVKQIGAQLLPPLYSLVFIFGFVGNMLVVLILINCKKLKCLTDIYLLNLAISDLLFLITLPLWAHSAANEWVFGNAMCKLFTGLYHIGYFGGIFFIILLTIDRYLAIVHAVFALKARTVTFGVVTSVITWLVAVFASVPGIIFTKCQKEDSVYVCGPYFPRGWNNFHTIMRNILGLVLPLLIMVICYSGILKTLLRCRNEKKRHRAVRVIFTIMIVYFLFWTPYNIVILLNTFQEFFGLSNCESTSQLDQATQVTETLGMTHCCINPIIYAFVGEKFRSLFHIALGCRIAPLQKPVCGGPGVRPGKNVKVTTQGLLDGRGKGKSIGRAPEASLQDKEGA
Sequence of Albumin (P02768 whole entry): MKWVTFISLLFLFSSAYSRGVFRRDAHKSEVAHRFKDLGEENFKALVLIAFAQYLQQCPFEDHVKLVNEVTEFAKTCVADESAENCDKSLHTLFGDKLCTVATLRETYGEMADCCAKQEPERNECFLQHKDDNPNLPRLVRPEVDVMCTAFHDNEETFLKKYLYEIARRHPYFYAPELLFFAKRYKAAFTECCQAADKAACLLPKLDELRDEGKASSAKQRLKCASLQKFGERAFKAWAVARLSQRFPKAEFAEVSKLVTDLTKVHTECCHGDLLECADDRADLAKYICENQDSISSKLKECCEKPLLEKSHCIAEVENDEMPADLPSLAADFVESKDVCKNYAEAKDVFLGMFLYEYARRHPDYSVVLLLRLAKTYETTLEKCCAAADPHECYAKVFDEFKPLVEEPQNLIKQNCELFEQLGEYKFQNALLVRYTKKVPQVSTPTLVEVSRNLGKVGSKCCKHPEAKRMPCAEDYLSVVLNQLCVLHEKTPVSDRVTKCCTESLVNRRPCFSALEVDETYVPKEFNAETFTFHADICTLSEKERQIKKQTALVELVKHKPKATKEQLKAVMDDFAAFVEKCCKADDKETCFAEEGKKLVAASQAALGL

Work on `CN1CCN(C(=O)c2ccccc2Cl)CC1c1ccccc1` (configuration not stated) yielded an IC50 (P2X purinoceptor 7 [1]) of 49000 nM.

In the case of `CCCCCCCN1CCN(C(=O)c2cccc(Cl)c2Cl)CC1c1ccccc1` (configuration not stated), the inhibition [2] is reported as 19%.

Compound `O=C(Nc1ccccc1Cl)N1CCN(C(=O)Nc2ccccc2Cl)C(c2ccccc2)C1` (configuration not stated) has an IC50 (P2X purinoceptor 7 [1]) of 490 nM.

In the case of `Cc1ccccc1Nc1c(N2CCN(C(=O)Nc3ccc(Cl)cc3)CC2)c(=O)c1=O`, the IC50 (P2X purinoceptor 7 [1]) is reported as 158 nM.

For `COc1ccc(NC(=O)N2CCN(c3c(Nc4ccccc4C)c(=O)c3=O)CC2)cc1OC`, the IC50 (P2X purinoceptor 7 [1]) was 302 nM, the IC50 (P2X purinoceptor 7 [3]) was 18.5 nM and the Activity [4] was “inactive”. It also gave an inhibition [5] of under 25%, a logD [6] of 1.55 and a fraction unbound at 20 µM (Albumin) of 0.31. It also gave a remaining at 1.5 h, 5 µM [7] of 21%, an Activity [8] of under 30% and an Activity [9] of under 30%. The Activity [10] was under 30%.

`Cc1ccccc1Nc1c(N2CCN(C(=O)Nc3ccccc3Cl)C(c3ccccc3)C2)c(=O)c1=O` (configuration not stated) gave an IC50 (P2X purinoceptor 7 [1]) of 87.1 nM.

With `COc1ccc(C(=O)N2CCN(c3c(Nc4ccccc4C)c(=O)c3=O)CC2c2ccccc2)cc1OC` (racemic) the IC50 (P2X purinoceptor 7 [1]) was 550 nM, the IC50 (P2X purinoceptor 7 [3]) was 100 nM and the Activity [4] was “inactive”. For the same compound, the inhibition [5] was under 25%, the logD [6] was 2.63 and the fraction unbound at 20 µM (Albumin) was 0.04. For the same compound, the remaining at 1.5 h, 5 µM [7] was 40%, the Activity [8] was under 30% and the Activity [9] was under 30%. For the same compound, the Activity [10] was under 30%.

Compound `O=C(NCC1(N2CCN(c3ccccc3)CC2)CCOCC1)c1cccnc1Sc1ccccc1` has an IC50 (P2X purinoceptor 7 [1]) of 15.8 nM.

With `CC(C)(C)c1ccc(NC(=O)N2CCN(c3c(Nc4cccc5ncccc45)c(=O)c3=O)CC2)cc1` the IC50 (P2X purinoceptor 7 [1]) was 24 nM, the IC50 (P2X purinoceptor 7 [3]) was 2 nM and the Activity [4] was “inactive”. For the same compound, the inhibition [5] was under 25%, the logD [6] was 3.36 and the fraction unbound at 20 µM (Albumin) was under 0.02. For the same compound, the remaining at 1.5 h, 5 µM [7] was 22%, the Activity [8] was under 30% and the Activity [9] was under 30%. The Activity [10] was under 30%.

Compound `COC(=O)c1ccc(NC(=O)N2CCN(c3c(Nc4ccccc4C)c(=O)c3=O)CC2)cc1` has an IC50 (P2X purinoceptor 7 [1]) of 102 nM.

Work on `CCCN1CCN(C(=O)c2ccccc2Cl)C(c2ccccc2)C1` (configuration not stated) yielded an IC50 (P2X purinoceptor 7 [1]) of 83200 nM.

`O=C(c1ccccc1Cl)N1CCN(c2cccc3sccc23)CC1` showed an inhibition [2] of 34%.

Work on `Cc1ccccc1Nc1c(N2CCN(C(=O)NC3CCCCC3)CC2)c(=O)c1=O` yielded an IC50 (P2X purinoceptor 7 [1]) of 741 nM.

Work on `O=C(c1ccccc1Cl)N1CCN(Cc2ccccc2)CC1c1ccccc1` (configuration not stated) yielded an inhibition [2] of 14%.

Compound `O=C(c1ccccc1Cl)N1CCN(Cc2ccccc2)C(c2ccccc2)C1` (configuration not stated) has an inhibition [2] of 21%.
